Experimental data as given in publication PMC11983213 (ACS Omega, 2025).
≈ marks a conversion by molar mass, not a printed value.

Key:
[1] = tested on: breast and colon cancer cells; settings: cited from earlier work
[2] = tested on: protein tyrosine kinases v-src and pp60src; settings: cited from earlier work
[3] = tested on: SPC-1-A, Bcap37, and HepG2 cancer cells; settings: via the mitochondrial apoptotic pathway; cited from earlier work
[4] = tested on: MDA-MB-231 breast cancer cell line; assay: MTT cytotoxicity assay on MDA-MB-231; type: cell-based; settings: Homo sapiens, MDA-MB-231, 48 h
How it was run: (§1)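 Cells held in RPMI-1640 or DMEM with 2 mM L-glutamine, 1% penicillin/streptomycin and 10% FBS at 37 °C, 5% CO2. Seeded in triplicate at 5000 cells per well, then treated next day with test extract or compound. After 48 h exposure, MTT reagent added for 3 h and signal read at 570 nm. IC50 estimated from the viability data.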

[5] = tested on: HSF normal cell line; assay: MTT cytotoxicity assay on HSF; type: cell-based; settings: 48 h
How it was run: as §1

[6] = tested on: HepG2 liver cancer cell line; assay: MTT cytotoxicity assay on HepG2; type: cell-based; settings: Homo sapiens, HepG2, 48 h
How it was run: as §1

[7] = tested on: MCF-7 breast cancer cell line; assay: MTT cytotoxicity assay on MCF-7; type: cell-based; settings: Homo sapiens, MCF7, 48 h
How it was run: as §1

[8] = tested on: breast cancer cells; settings: cited from earlier work
[9] = tested on: gastric cancer cells; settings: via PI3K/Akt/Snail pathway; cited from earlier work
[10] = tested on: breast and bone cancers; settings: cited from earlier work
[11] = tested on: pancreatic cancer cells; settings: by blocking NF-κB activation; cited from earlier work
[12] = tested on: breast and skin cancer cells; settings: cancer versus normal cells; cited from earlier work

| Structure (SMILES) | IC50 [4] | IC50 [5] | IC50 [6] | IC50 [7] | further results |
| --- | --- | --- | --- | --- | --- |
| O=C1c2ccccc2C(=O)c2cc(O)ccc21 [2-hydroxyanthraquinone] | – | – | – | – | induction of apoptosis [1]: resulting in apoptosis via inhibiting antiapoptotic pathways; inhibitory activity against protein tyrosine kinases [2]: exhibited inhibitory activity; effect on cell growth [3]: arrested the growth |
| COc1ccc2c(c1O)C(=O)c1ccccc1C2=O [2-methyl alizarin, 1-Hydroxy-2-methoxyanthracene-9,10-dione] | 83 µg/mL (≈ 327 µM) | 67 µg/mL (≈ 264 µM) | 8.88 µg/mL (≈ 34.9 µM) | 52.1 µg/mL (≈ 205 µM) | – |
| COc1cccc2c1C(=O)c1c(O)c3c(c(O)c1C2=O)C[C@@](O)(C(=O)CO)C[C@@H]3O[C@H]1C[C@H](N)[C@H](O)[C@H](C)O1 [Doxorubicin, reference compound] | 7.05 µg/mL (≈ 13 µM) | – | 2.48 µg/mL (≈ 4.56 µM) | 2.17 µg/mL (≈ 3.99 µM) | – |
| COc1ccc(-c2cc(=O)c3c(O)cc(O)cc3o2)cc1 [acacetin] | – | – | – | – | induction of cell death [8]: caused RIP1-dependent necroptotic death and prolonged ERK1/2 activation; effect on invasion, migration and TGF-β1-induced EMT [9]: prevented gastric cancer cells from invasively migrating and developing TGF-β1-induced epithelial-to-mesenchymal transition |
| CC(=O)Oc1ccc2c(c1OC(C)=O)C(=O)c1ccccc1C2=O [alizarin-1,2-diacetate, 1,2-Diacetoxyanthraquinone] | 127 µg/mL (≈ 391 µM) | 142 µg/mL (≈ 437 µM) | ≥ 50 µg/mL | 135 µg/mL (≈ 416 µM) | – |
| CC(=O)Oc1ccc2c(c1O)C(=O)c1ccccc1C2=O [alizarin-2-acetate, 9,10-Dihydro-1-hydroxy-9,10-dioxoanthracen-2-yl Acetate] | 157 µg/mL | 151 µg/mL | ≥ 50 µg/mL | 120 µg/mL | – |
| O=C1c2ccccc2C(=O)c2c1ccc(O)c2O [alizarin] | 52.6 µg/mL (≈ 219 µM) | 111 µg/mL (≈ 462 µM) | 99.4 µg/mL (≈ 414 µM) | 66.9 µg/mL (≈ 279 µM) | effect on breast and bone cancers [10]: impaired both breast and bone cancers by inducing cell cycle arrest in the S phase and inhibiting ERK phosphorylation; effect on cell growth [11]: prevented pancreatic cancer cells from growing |
| O=C1c2ccccc2C(=O)c2c(O)c(O)cc(O)c21 [purpurin] | 244 µg/mL (≈ 954 µM) | 201 µg/mL (≈ 783 µM) | 179 µg/mL (≈ 700 µM) | 148 µg/mL (≈ 577 µM) | – |
| O=C1c2ccccc2C(=O)c2c(O)cc(O)cc21 [xanthopurpurin] | – | – | – | – | selective toxicity [12]: high selective toxicity toward breast and skin cancer cells at lower concentrations without inducing toxicity toward normal cells |
